Active and inactive are the calls of the source. The calls are words filed in the database; no cut-off is given here.
Columns and labels:
[1] = molecular target: T1, Discoidin domain-containing receptor 2 (Homo sapiens) (UniProt Q16832); experiment: Inhibition of BCR-fused DDR2 (unknown origin) expressed in BAF3 cells assessed as growth inhibition measured after 72 hrs by CellTiter-Glo or CCK8 assay; type: cell-based
T1 sequence (whole entry): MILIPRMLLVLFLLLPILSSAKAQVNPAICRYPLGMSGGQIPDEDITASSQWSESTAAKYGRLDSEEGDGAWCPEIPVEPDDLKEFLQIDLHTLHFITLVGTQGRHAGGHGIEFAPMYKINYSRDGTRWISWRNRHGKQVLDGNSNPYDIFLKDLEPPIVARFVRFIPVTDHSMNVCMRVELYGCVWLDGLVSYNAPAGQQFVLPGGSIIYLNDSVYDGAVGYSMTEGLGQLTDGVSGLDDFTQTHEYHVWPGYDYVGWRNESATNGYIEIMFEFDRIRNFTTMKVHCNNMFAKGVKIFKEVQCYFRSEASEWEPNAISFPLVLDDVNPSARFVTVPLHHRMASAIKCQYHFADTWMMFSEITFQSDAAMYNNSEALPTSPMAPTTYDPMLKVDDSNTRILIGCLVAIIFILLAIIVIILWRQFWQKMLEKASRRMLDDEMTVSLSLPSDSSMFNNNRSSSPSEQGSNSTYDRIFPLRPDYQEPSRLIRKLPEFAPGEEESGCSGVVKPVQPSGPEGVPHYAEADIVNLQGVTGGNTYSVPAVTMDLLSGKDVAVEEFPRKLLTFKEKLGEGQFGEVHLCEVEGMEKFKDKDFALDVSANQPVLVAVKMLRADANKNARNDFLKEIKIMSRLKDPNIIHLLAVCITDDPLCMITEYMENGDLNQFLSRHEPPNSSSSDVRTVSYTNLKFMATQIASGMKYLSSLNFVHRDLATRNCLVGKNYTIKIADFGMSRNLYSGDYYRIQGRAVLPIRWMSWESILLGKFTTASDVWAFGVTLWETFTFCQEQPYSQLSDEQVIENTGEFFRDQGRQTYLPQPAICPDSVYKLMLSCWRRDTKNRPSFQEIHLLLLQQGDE
Outline: (§1)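 BaF3 lines were made by retroviral transduction with kinase-fusion MSCV vectors packaged in HEK293T cells. Cells were selected with puromycin for 48 h, then selected again without IL-3 so growth depends on the introduced kinase. […] They were seeded at 1 to 2.5×10^4 cells/mL with compound dilutions and incubated 72 h. Viability was read by CellTiter-Glo luminescence or CCK-8 absorbance (450/655 nm), normalized to DMSO control; GI50 was curve-fitted from triplicate tests.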

[2] = molecular target: Vascular endothelial growth factor receptor 2 (Homo sapiens) (UniProt P35968); experiment: Inhibition of Tel-fused VEGFR2 (unknown origin) expressed in BAF3 cells assessed as growth inhibition measured after 72 hrs by CellTiter-Glo or CCK8 assay; type: cell-based; outline: as §1
Chain of Vascular endothelial growth factor receptor 2 (Homo sapiens) (P35968 whole entry, the tested form may be a part): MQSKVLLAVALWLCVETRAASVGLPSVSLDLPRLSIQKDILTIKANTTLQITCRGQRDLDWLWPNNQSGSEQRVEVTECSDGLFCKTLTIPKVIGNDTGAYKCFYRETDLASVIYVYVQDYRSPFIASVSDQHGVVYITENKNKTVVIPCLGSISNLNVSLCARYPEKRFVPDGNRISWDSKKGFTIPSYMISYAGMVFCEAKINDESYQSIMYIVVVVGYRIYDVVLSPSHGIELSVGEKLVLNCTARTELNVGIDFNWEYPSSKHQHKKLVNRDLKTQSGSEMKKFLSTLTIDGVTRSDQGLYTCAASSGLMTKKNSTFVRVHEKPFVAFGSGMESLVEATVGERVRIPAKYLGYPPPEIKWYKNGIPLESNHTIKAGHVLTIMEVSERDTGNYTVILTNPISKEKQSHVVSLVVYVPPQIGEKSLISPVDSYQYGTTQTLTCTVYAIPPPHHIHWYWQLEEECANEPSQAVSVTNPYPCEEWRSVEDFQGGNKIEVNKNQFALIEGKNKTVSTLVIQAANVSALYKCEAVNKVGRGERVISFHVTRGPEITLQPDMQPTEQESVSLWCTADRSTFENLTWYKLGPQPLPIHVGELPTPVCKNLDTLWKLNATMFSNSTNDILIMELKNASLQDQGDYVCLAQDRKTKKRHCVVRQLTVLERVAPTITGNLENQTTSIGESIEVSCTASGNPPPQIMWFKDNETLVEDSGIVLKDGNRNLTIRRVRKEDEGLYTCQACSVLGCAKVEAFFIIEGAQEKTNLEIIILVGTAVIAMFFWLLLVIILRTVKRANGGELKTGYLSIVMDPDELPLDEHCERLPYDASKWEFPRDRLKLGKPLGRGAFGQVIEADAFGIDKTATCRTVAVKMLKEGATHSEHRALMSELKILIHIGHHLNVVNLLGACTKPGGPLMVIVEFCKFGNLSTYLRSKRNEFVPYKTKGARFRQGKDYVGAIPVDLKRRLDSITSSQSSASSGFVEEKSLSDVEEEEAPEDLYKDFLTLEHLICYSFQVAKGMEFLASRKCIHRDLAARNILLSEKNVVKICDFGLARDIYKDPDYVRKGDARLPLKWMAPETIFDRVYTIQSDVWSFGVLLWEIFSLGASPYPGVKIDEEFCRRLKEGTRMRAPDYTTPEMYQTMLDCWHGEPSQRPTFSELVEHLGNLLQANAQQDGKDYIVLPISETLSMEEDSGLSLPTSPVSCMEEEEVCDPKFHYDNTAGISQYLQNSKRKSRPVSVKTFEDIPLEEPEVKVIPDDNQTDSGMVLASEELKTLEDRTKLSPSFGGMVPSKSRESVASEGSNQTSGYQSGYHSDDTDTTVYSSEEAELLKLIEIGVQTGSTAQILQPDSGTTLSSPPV

[3] = Antiproliferative activity against human HL60 cells measured after 72 hrs by CellTiter-Glo or CCK8 assay; type: functional; conditions: HL-60, 72 h
Outline: (§2)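 Cells at 1 to 2.5×10^4 cells/mL were incubated with a range of compound concentrations for 72 h. Viability was read by CellTiter-Glo luminescence or CCK-8 absorbance (450/655 nm) and normalized to DMSO control. GI50 came from curve fitting, with triplicate testing.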

[4] = Antiproliferative activity against human Rec1 cells measured after 72 hrs by CellTiter-Glo or CCK8 assay; type: functional; conditions: Rec1, 72 h; outline: as §2
[5] = test system: K562; experiment: Anticancer activity against human K562 cells xenografted in nu/nu mouse assessed as reduction in tumor progression administered daily via oral gavage measured 28 days post compound treatment; type: functional, cell-based
Outline: (§3)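 Female nu/nu mice received ten million K562 cells subcutaneously in the right flank, in PBS mixed 1:1 with Matrigel. Daily oral gavage began at 200-400 mm³ tumor size, with 4 or 5 mice per group. Dosing was 25, 50 or 100 mg/kg/d or vehicle (0.5% methylcellulose/0.4% Tween80) for 28 days. Body weight and tumor size were normalized to initial values, and final tumor weight was recorded. Data are mean ± SEM.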

[6] = Antiproliferative activity against human U937 cells measured after 72 hrs by CellTiter-Glo or CCK8 assay; type: functional; conditions: U-937, 72 h; outline: as §2
[7] = Antiproliferative activity against human MV4-11 cells measured after 72 hrs by CellTiter-Glo or CCK8 assay; type: functional; conditions: MV4-11, 72 h; outline: as §2
[8] = Growth inhibition of mouse BAF3 cells measured after 72 hrs by CellTiter-Glo or CCK8 assay; type: cell-based; outline: as §2
[9] = Antiproliferative activity against human GISTT1 cells measured after 72 hrs by CellTiter-Glo or CCK8 assay; type: functional; conditions: GISTT1, 72 h; outline: as §2
[10] = Antiproliferative activity against human MOLM14 cells measured after 72 hrs by CellTiter-Glo or CCK8 assay; type: functional; conditions: MOLM-14, 72 h; outline: as §2
[11] = molecular target: BCR/ABL p210 fusion protein (Homo sapiens, UniProt A1Z199); experiment: Inhibition of BCR/ABL p210 fusion protein autophosphorylation at Y245 in human […] cells at 0.01 to 3 uM measured after 2 hrs by immunoblotting; type: cell-based
Chain of BCR/ABL p210 fusion protein (A1Z199 1-97): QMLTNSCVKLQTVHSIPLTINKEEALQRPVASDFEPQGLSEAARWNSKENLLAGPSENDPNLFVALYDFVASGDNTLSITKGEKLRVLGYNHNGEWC
Outline: (§4)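 After an ice-cold PBS wash, cells were lysed in RIPA buffer (50 mM Tris pH 8.0) with protease and phosphatase inhibitors, and protein was quantified by BCA. Lysates were run on SDS-PAGE, transferred to PVDF and blocked in 5% milk/TBST. Phospho- and total proteins were probed by immunoblot with ECL detection; β-actin served as loading control.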

[12] = Anticancer activity against human K562 cells xenografted in nu/nu mouse assessed as tumor growth inhibition at 100 mg/kg administered daily via oral gavage measured 28 days post compound treatment relative to vehicle-treated control; type: functional; conditions: 672 h, read-out: TGI; outline: as §3
[13] = Cell cycle arrest in human GISTT1 cells assessed as accumulation at G0/G1 phase at 0.3 uM after 24 hrs by propidium iodide/RNase staining based flow cytometry; type: functional
Outline: (§5)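 Cells were exposed to serially diluted compound, then fixed in cold 70% ethanol overnight at -20 °C. They were stained with PI/RNase buffer for DNA-content cell-cycle analysis.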

[14] = molecular target: Tyrosine-protein kinase Blk (Homo sapiens, UniProt P51451); experiment: Inhibition of Tel-fused BLK (unknown origin) expressed in BAF3 cells assessed as growth inhibition measured after 72 hrs by CellTiter-Glo or CCK8 assay; type: cell-based; outline: as §1
Chain of Tyrosine-protein kinase Blk (P51451 2-505 limits assumed): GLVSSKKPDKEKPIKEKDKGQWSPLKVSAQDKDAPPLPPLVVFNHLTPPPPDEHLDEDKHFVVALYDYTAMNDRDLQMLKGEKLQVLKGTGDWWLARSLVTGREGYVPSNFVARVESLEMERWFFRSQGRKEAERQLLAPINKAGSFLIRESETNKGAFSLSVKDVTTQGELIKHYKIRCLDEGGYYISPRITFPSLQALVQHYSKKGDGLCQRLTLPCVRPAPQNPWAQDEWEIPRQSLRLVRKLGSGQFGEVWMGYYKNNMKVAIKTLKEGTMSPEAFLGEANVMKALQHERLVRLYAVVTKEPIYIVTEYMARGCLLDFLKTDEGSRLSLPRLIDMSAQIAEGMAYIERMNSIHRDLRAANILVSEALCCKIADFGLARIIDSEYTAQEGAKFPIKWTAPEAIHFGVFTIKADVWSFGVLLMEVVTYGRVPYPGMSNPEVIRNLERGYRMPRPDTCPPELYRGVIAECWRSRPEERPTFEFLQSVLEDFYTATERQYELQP

[15] = Antiproliferative activity against human GIST48B cells measured after 72 hrs by CellTiter-Glo or CCK8 assay; type: functional; outline: as §2
[16] = Antiproliferative activity against CHO cells measured after 72 hrs by CellTiter-Glo or CCK8 assay; type: cell-based, Cricetulus griseus; conditions: chinese hamster; outline: as §2
[17] = molecular target: Mast/stem cell growth factor receptor Kit (Homo sapiens, UniProt P10721); experiment: Inhibition of c-KIT mediated signaling pathways assessed as reduction in AKT phosphorylation at S473 in human GIST882 cells at 0.03 to 10 uM measured after 2 hrs by immunoblotting; type: cell-based; outline: as §4
Chain of Mast/stem cell growth factor receptor Kit (P10721 whole entry): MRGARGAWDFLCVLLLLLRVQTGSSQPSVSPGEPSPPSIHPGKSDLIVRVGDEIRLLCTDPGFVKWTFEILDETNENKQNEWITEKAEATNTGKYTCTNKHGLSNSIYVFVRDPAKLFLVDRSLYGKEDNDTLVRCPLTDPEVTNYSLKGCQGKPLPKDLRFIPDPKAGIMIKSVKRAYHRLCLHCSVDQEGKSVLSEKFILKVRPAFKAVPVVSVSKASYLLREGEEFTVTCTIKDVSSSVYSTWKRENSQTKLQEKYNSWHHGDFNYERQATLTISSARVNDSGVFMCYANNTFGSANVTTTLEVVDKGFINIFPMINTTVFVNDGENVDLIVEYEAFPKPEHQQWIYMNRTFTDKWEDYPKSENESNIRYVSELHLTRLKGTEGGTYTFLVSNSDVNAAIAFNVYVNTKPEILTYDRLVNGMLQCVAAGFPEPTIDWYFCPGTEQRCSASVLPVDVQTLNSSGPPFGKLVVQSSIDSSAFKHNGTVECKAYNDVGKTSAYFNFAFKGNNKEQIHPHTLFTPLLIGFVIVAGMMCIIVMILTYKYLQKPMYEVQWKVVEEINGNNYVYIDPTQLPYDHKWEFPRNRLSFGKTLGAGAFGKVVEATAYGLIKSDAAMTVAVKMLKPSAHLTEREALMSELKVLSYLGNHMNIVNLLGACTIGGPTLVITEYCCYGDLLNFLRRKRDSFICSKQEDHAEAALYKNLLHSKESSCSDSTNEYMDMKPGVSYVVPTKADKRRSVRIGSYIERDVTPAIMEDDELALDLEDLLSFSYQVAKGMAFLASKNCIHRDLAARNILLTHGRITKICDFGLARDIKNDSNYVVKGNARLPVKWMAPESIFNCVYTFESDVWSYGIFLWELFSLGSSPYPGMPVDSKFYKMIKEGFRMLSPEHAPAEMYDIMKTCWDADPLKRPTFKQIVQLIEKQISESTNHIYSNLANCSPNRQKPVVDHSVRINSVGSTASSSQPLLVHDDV

[18] = Antiproliferative activity against human GIST882 cells measured after 72 hrs by CellTiter-Glo or CCK8 assay; type: functional; conditions: GIST882, 72 h; outline: as §2
[19] = Cell cycle arrest in human K562 cells assessed as accumulation at G0/G1 phase at 1 uM after 24 hrs by propidium iodide/RNase staining based flow cytometry; type: functional; outline: as §5

| GI50 [1] | GI50 [2] | inhibition [11] | GI50 [14] | inhibition [17] | Compound | GI50 [3] | GI50 [4] | TGI [5] | GI50 [6] | GI50 [7] | GI50 at 72 h [8] | GI50 [9] | GI50 [10] | inhibition in vivo at 100 mg/kg [12] | Activity [13] | GI50 [15] | GI50 at 72 h [16] | GI50 [18] | Activity [19] |
| --- | --- | --- | --- | --- | --- | --- | --- | --- | --- | --- | --- | --- | --- | --- | --- | --- | --- | --- | --- |
| 6.08 µM | 0.035 µM | Active | 0.658 µM | Active | Cc1ccc(C(=O)N2CCC(Oc3cc(NC(=O)c4ccc(CN5CCN(C)CC5)c(C(F)(F)F)c4)ccc3C)CC2)cn1 | 7.34 µM | 3.47 µM | Dose-dependent effect | 5.73 µM | 8.14 µM | > 10 µM | 0.023 µM | 8.49 µM | 66.8% | Active | 3.96 µM | > 10 µM | 0.095 µM | – |
| > 10 µM | > 10 µM | – | > 10 µM | – | Cc1ccc(NC(=O)c2ccc(CN3CCN(C)CC3)cc2)cc1Nc1nccc(-c2cccnc2)n1 [IMATINIB] | > 10 µM | > 10 µM | – | > 10 µM | > 10 µM | > 10 µM | 0.008 µM | > 10 µM | 31.9% | – | > 10 µM | > 10 µM | 0.014 µM | Active |
